Reference: PubChem BioAssay AID638 (SRMLSC, 2007)
Among all 1,300 compounds or so, about 65 (5%) were called active. Only a sample is shown. Results with a measured potency or affinity are listed apart. Unmarked numbers belong to inactive results.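 The calls were made as follows: active = growth inhibition reaching a set limit at one or more tested doses; inactive = the rest.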

assay: wild-type E. coli BW25113 antibacterial activity – OD615, dose response (AID 638); conditions: at 100 µM (top of the series) unless noted
How it was run: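 Material – E. coli BW25113 wild type · Medium – Kanamycin-supplemented LB broth · Doses – compound dilution series for dose-response · Incubation – 20 h compound exposure, 37 °C · Technique – optical density (absorbance) at 615 nm · Read-out basis – IC50 from 4-parameter logistic, bounds fixed 0–100% · Control set – chloramphenicol at 30 µM final as inhibition control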

First: COc1ccccc1OCC(=O)N(Cc1nc(-c2ccccc2)no1)C1CCCCC1
Second: COc1ccc2nc(SCC(=O)N(C)C3CCCCC3)c(C#N)cc2c1
The growth inhibition of the first is higher: -2.24% for the first, -2.36% for the second.

Compared with `COC(=O)c1ccccc1NC(=O)N1c2ccccc2CC1C` (stereo not drawn), `COC(=O)c1ccc(NC(=O)CN2CCN(c3cccc(Cl)c3)CC2)cc1` is lower in growth inhibition: 3.49% for the first, -2.21% for the second.

First: Cc1ccc(C)n1-n1cnc2sc(-c3ccccc3)cc2c1=O
Second: Cc1cc(Nc2ccccc2)nc(-c2ccccc2O)n1
The growth inhibition of the first is lower: -14.3% for the first, -4.57% for the second.

Compared with `CCOC(=O)c1cn(CC)c2cc(N3CCSCC3)c(F)cc2c1=O`, `CCN(CC)S(=O)(=O)c1ccc2[nH]cc(C(=O)NCCC3=CCCCC3)c(=O)c2c1` is lower in growth inhibition: 10.1% for the first, -6.85% for the second.

Going from `O=C(Nc1ccc(Cl)cc1)N(Cc1cccs1)Cc1cccs1` to `O=C(Nc1nnc(-c2cccs2)o1)c1cccc(Oc2ccccc2)c1`, the growth inhibition rises from -8.41% to 12.7%.

Going from `Cc1ccc(OCc2nc(C#N)c(N3CCN(Cc4ccccc4)CC3)o2)cc1` to `O=S(=O)(Nc1nc2ccccc2nc1N1CCN(c2ccccn2)CC1)c1ccc(Cl)cc1`, the growth inhibition rises from -9.19% to -0.89%.

Compared with `COc1ccc(OC)c(S(=O)(=O)N2CCN(c3c(C)cccc3C)CC2)c1`, `COc1cc(NS(=O)(=O)c2ccc(Br)cc2)c(OC)cc1NC(=O)c1ccco1` is lower in growth inhibition: -10% for the first, -12% for the second.

Compared with `Fc1ccc(-n2c(Cc3ccccc3)nnc2SCc2nc(-c3cccs3)no2)cc1`, `Cc1ccccc1CSc1nc2n(n1)C(c1cccs1)C1=C(CCCC1=O)N2` (stereo not drawn) is lower in growth inhibition: -13.2% for the first, -14.8% for the second.

Going from `C=CCOC(=O)C(C#N)c1nc2ccccc2nc1N1CCCC1` (stereo not drawn) to `Cc1cc(N2CCCCC2)nc(SCc2ccc(C#N)cc2)n1`, the growth inhibition falls from -1.85% to -5.55%.

First: COCc1cc(C)nc2sc3c(=O)oc(C)nc3c12
Second: CCCOc1ccc(C2C(C(=O)c3ccc(C)o3)=C(O)C(=O)N2Cc2cccnc2)cc1 (stereo not drawn)
The growth inhibition of the first is higher: 10.4% for the first, 6.33% for the second.

Compared with `CCCCOC(=O)Nc1ccc(C(=O)OCCC)cc1`, `CCCCCn1c(N2CCC(Cc3ccccc3)CC2)nc2c1c(=O)[nH]c(=O)n2C` is lower in growth inhibition: 6.71% for the first, -11.3% for the second.

First: N#CC1=C(SCC(=O)c2cc3ccccc3oc2=O)NC(=O)C(C#N)C12CCCC2 (stereo not drawn)
Second: CC(C)(C)C1CCC2(CC1)C(C#N)=C(SCC(=O)NC1CCCCC1)NC(=O)C2C#N (stereo not drawn)
The growth inhibition of the first is higher: 14.3% for the first, 12.2% for the second.

First: CC1CCCCN1S(=O)(=O)c1ccc(C(=O)Nc2nnc(-c3cccs3)o2)cc1 (stereo not drawn)
Second: CCOC(=O)Cc1nnc2c(Nc3ccccc3F)nc3nonc3n12
The growth inhibition of the first is higher: 2.23% for the first, -6.59% for the second.

With `N#CC1=C(SCC(=O)NC23CC4CC(CC(C4)C2)C3)NC(=O)C(C#N)C12CCCCC2` (stereo not drawn) the growth inhibition was 18.1% (active).

`Clc1ccc(OCCn2ccnc2)c2ccccc12` gave a growth inhibition of 12.7% [at 50 µM].
